Results taken from ChEMBL document CHEMBL1147364, “An antifungal bibenzyl from the New Zealand liverwort, Plagiochila stephensoniana. Bioactivity-directed isolation, synthesis, and analysis” (J Nat Prod, 1993).
Converted amounts (≈) assume the structure as drawn. The source made the active and inactive calls. The rule behind the calls is not given here.

Columns and labels:
P388 = test: Cytotoxicity against mouse P388 cells after 72 hrs by MTT assay; type: functional, cell-based; conditions: P388, 72 h
In short: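 P-388 murine leukemia cells incubated 72 h with a 2-fold dilution series of sample. Growth read by MTT tetrazolium staining absorbance. IC50 (µg/ml) is the concentration reducing growth to 50% of a solvent control.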

Bacillus subtilis [1] = test: Antibacterial activity against Bacillus subtilis at 2.4 ug/disk by disk diffusion assay; type: functional, organism-based
In short: (§1)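 Sample solution dried onto 6-mm filter paper disks at the stated loading. Disks placed on agar plates seeded with the test organism, then incubated. Read-out is the width of the inhibition zone around the disk, in mm.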

[2] = tested on: Trichophyton mentagrophytes; test: Antifungal activity against Trichophyton mentagrophytes 10100 at 12 ug/disk by disk diffusion assay; type: functional; conditions: read-out: IZ; in short: as §1
Bacillus subtilis [3] = test: Antibacterial activity against Bacillus subtilis at 12 ug/disk by disk diffusion assay; type: functional; conditions: read-out: IZ; in short: as §1
Candida albicans [4] = test: Antifungal activity against Candida albicans 10261 at 2.4 ug/disk by disk diffusion assay; type: functional, organism-based; in short: as §1
Amorphotheca resinae [5] = test: Antifungal activity against Cladosporium resinae 10100 at 60 ug/disk by disk diffusion assay; type: functional; conditions: for zone of inhibition at 60 µg/disc: read-out: IZ; in short: as §1
[6] = tested on: Trichophyton mentagrophytes; test: Antifungal activity against Trichophyton mentagrophytes 10100 at 60 ug/disk by disk diffusion assay; type: functional; conditions: for zone of inhibition at 60 µg/disc: read-out: IZ; in short: as §1
Candida albicans [7] = test: Antifungal activity against Candida albicans 10261 at 12 ug/disk by disk diffusion assay; type: functional; conditions: for zone of inhibition at 12 µg/disc: read-out: IZ; in short: as §1
Candida albicans [8] = test: Antifungal activity against Candida albicans 10261 by tube assay method; type: functional
In short: (§2)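 MIC by standard tube dilution assay. Minimum fungicidal concentration is also reported in µg/ml.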

Escherichia coli [9] = test: Antibacterial activity against Escherichia coli at 60 ug/disk by disk diffusion assay; type: functional, organism-based; in short: as §1
[10] = tested on: Trichophyton mentagrophytes; test: Antifungal activity against Trichophyton mentagrophytes 10100 at 300 ug/disk by disk diffusion assay; type: functional; conditions: for zone of inhibition at 300 µg/disc: read-out: IZ; in short: as §1
Candida albicans [11] = test: Antifungal activity against Candida albicans 10261 at 60 ug/disk by disk diffusion assay; type: functional; conditions: for zone of inhibition at 60 µg/disc: read-out: IZ; in short: as §1
Bacillus subtilis [12] = test: Antibacterial activity against Bacillus subtilis at 300 ug/disk by disk diffusion assay; type: functional; conditions: for zone of inhibition at 300 µg/disc: read-out: IZ; in short: as §1
Poliovirus 1 = test: Antiviral activity against Poliovirus type 1 infected in african green monkey BSC cells assessed as inhibition of virus-induced cytopathic effect; type: functional, organism-based
In short: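 Sample is dried onto 6-mm filter-paper disks and placed directly on BSC-1 (African green monkey kidney) cell monolayers. Cells are infected with Polio Type I (Pfizer vaccine strain) and incubated 24 h. Wells are examined by inverted microscope for a zone of viral and/or cytotoxic inhibition around the disk. Cytotoxicity is scored as zone size (+, ++, +++, whole well).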

Pseudomonas aeruginosa = test: […] aeruginosa at 60 ug/disk by disk diffusion assay; type: functional, organism-based; in short: as §1
Human alphaherpesvirus 1 = test: Antiviral activity against Herpes simplex virus type 1 ATCC VR 733 infected in african green monkey BSC cells assessed as inhibition of virus-induced cytopathic effect; type: functional, organism-based
In short: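 Sample dried onto 6-mm filter paper disks placed directly on BSC-1 (African green monkey kidney) cell monolayers, which were infected with HSV type 1 (ATCC VR 733). After 24 h incubation, examined by inverted microscope. Zone of viral and/or cytotoxic inhibition around the disk recorded.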

Bacillus subtilis [13] = test: Antibacterial activity against Bacillus subtilis at 60 ug/disk by disk diffusion assay; type: functional; conditions: for zone of inhibition at 60 µg/disc: read-out: IZ; in short: as §1
Candida albicans [14] = test: Antifungal activity against Candida albicans 10261 at 300 ug/disk by disk diffusion assay; type: functional; conditions: for zone of inhibition at 300 µg/disc: read-out: IZ; in short: as §1
[15] = tested on: Trichophyton mentagrophytes; test: Antifungal activity against Trichophyton mentagrophytes 10100 at 2.4 ug/disk by disk diffusion assay; type: functional; conditions: for zone of inhibition at 2.4 µg/disc: read-out: IZ; in short: as §1
Postia placenta = test: Antifungal activity against Poria placenta; type: functional, organism-based; conditions: Rhodonia placenta
Gloeophyllum trabeum = test: Antifungal activity against Gloeophyllum trabeum; type: functional, organism-based
[16] = tested on: Trichophyton mentagrophytes; test: Antifungal activity against Trichophyton mentagrophytes 10100 by tube assay method; type: functional; in short: as §2
Amorphotheca resinae [17] = test: Antifungal activity against Cladosporium resinae 10100 at 300 ug/disk by disk diffusion assay; type: functional, organism-based; in short: as §1
[18] = Cytotoxicity against african green monkey BSC cells at 60 ug/mL after 24 hrs; type: cell-based; conditions: chlorocebus aethiops
In short: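 Sample on 6-mm filter paper disks placed directly on BSC-1 monkey kidney cells, incubated 24 h, examined by inverted microscope. Cytotoxic zone scored as +, ++, +++ or whole well.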

Escherichia coli [19] = test: Antibacterial activity against Escherichia coli at 10 ug/disk by disk diffusion assay; type: functional, organism-based
In short: (§3)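 Sample solution dried onto 6-mm filter-paper disks, which are laid on seeded agar Petri dishes and incubated.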

Amorphotheca resinae [20] = test: Antifungal activity against Cladosporium resinae 10100 at 100 units/disk by disk diffusion assay; type: functional, organism-based; in short: as §3
[21] = tested on: Trichophyton mentagrophytes; test: Antifungal activity against Trichophyton mentagrophytes 10100 at 100 units/disk by disk diffusion assay; type: functional, organism-based; in short: as §3
Bacillus subtilis [22] = test: Antibacterial activity against Bacillus subtilis at 30 ug/disk by disk diffusion assay; type: functional; conditions: read-out: IZ; in short: as §1

CO[C@@]12[C@H](COC(N)=O)C3=C(C(=O)C(C)=C(N)C3=O)N1C[C@@H]1N[C@@H]12 [MITOMYCIN]
IC50 (P388): 0.02 µg/mL (≈ 0.0598 µM)

COc1cccc(CCc2ccc(O)cc2)c1
Activity (Bacillus subtilis [1]): inactive | zone of inhibition at 12 µg/disc [2]: 7 mm | zone of inhibition at 12 µg/disc (Bacillus subtilis [3]): 3 mm | Activity (Candida albicans [4]): inactive | zone of inhibition at 60 µg/disc (Amorphotheca resinae [5]): 2 mm | IC50 (P388): > 25 µg/mL | zone of inhibition at 60 µg/disc [6]: 7 mm | zone of inhibition at 12 µg/disc (Candida albicans [7]): 2 mm | MFC (Candida albicans [8]): 125 µg/mL (≈ 548 µM) | MIC (Candida albicans [8]): 125 µg/mL (≈ 548 µM) | Activity (Escherichia coli [9]): inactive | zone of inhibition at 300 µg/disc [10]: 7 mm | zone of inhibition at 60 µg/disc (Candida albicans [11]): 10 mm | zone of inhibition at 300 µg/disc (Bacillus subtilis [12]): 5 mm | Activity (Poliovirus 1): inactive | Activity (Pseudomonas aeruginosa): inactive | Activity (Human alphaherpesvirus 1): inactive | zone of inhibition at 60 µg/disc (Bacillus subtilis [13]): 5 mm | zone of inhibition at 300 µg/disc (Candida albicans [14]): 10 mm | Activity [15]: inactive | IC50 (Postia placenta): 11 µg/mL (≈ 48.2 µM) | IC50 (Gloeophyllum trabeum): 87 µg/mL (≈ 381 µM) | MFC [16]: 62.5 µg/mL (≈ 274 µM) | MIC [16]: 62.5 µg/mL (≈ 274 µM)

COc1cccc(/C=C\c2ccc(O[Si](C)(C)C(C)(C)C)cc2)c1
Activity (Amorphotheca resinae [5]): inactive | Activity [6]: inactive | Activity (Amorphotheca resinae [17]): inactive | Activity (Escherichia coli [9]): inactive | Activity [10]: inactive | Activity (Candida albicans [11]): inactive | Activity (Bacillus subtilis [12]): inactive | Activity (Bacillus subtilis [13]): inactive | Activity (Candida albicans [14]): inactive | Activity [18]: Not Active

GENTAMICIN
inhibition zone (IZ) (Escherichia coli [19]): 8 mm

NYSTATIN
MFC (Candida albicans [8]): 31.2 µg/mL | MIC (Candida albicans [8]): 31.2 µg/mL | inhibition zone (IZ) (Amorphotheca resinae [20]): 10 mm | inhibition zone (IZ) [21]: 8 mm | MFC [16]: 62.5 µg/mL | MIC [16]: 62.5 µg/mL

Cc1cccc(O)c1 [METACRESOL]
Activity (Amorphotheca resinae [5]): inactive | zone of inhibition at 60 µg/disc [6]: 2 mm | Activity (Escherichia coli [9]): inactive | Activity [10]: inactive | Activity (Candida albicans [11]): inactive | Activity (Bacillus subtilis [12]): inactive | Activity (Bacillus subtilis [13]): inactive | Activity (Candida albicans [14]): inactive | Activity [18]: Not Active

COc1ccc(CCc2cccc(OC)c2)cc1
Activity (Amorphotheca resinae [5]): inactive | Activity [6]: inactive | Activity (Escherichia coli [9]): inactive | Activity [10]: inactive | Activity (Candida albicans [11]): inactive | Activity (Bacillus subtilis [12]): inactive | Activity (Bacillus subtilis [13]): inactive | Activity (Candida albicans [14]): inactive | Activity [18]: Not Active

COc1cccc(/C=C/c2ccc(O[Si](C)(C)C(C)(C)C)cc2)c1
Activity (Amorphotheca resinae [5]): inactive | Activity [6]: inactive | Activity (Amorphotheca resinae [17]): inactive | Activity (Escherichia coli [9]): inactive | Activity [10]: inactive | Activity (Candida albicans [11]): inactive | Activity (Bacillus subtilis [12]): inactive | Activity (Bacillus subtilis [13]): inactive | Activity (Candida albicans [14]): inactive | Activity [18]: Not Active

COc1cccc(CCc2ccc(O[Si](C)(C)C(C)(C)C)cc2)c1
Activity (Amorphotheca resinae [5]): inactive | IC50 (P388): > 25 µg/mL | Activity [6]: inactive | Activity (Amorphotheca resinae [17]): inactive | MFC (Candida albicans [8]): > 1000 µg/mL | MIC (Candida albicans [8]): > 1000 µg/mL | Activity (Escherichia coli [9]): inactive | Activity [10]: inactive | Activity (Candida albicans [11]): inactive | Activity (Bacillus subtilis [12]): inactive | Activity (Bacillus subtilis [13]): inactive | Activity (Candida albicans [14]): inactive | Activity [18]: Not Active | MFC [16]: > 1000 µg/mL | MIC [16]: > 1000 µg/mL

COc1cccc(/C=C\c2ccc(O)cc2)c1
Activity (Bacillus subtilis [1]): inactive | zone of inhibition at 12 µg/disc [2]: 7 mm | zone of inhibition at 12 µg/disc (Bacillus subtilis [3]): 4 mm | Activity (Candida albicans [4]): inactive | zone of inhibition at 60 µg/disc (Amorphotheca resinae [5]): 3 mm | IC50 (P388): 16.3 µg/mL (≈ 72 µM) | zone of inhibition at 60 µg/disc [6]: 10 mm | zone of inhibition at 12 µg/disc (Candida albicans [7]): 2 mm | MFC (Candida albicans [8]): 62.5 µg/mL (≈ 276 µM) | MIC (Candida albicans [8]): 31.2 µg/mL (≈ 138 µM) | zone of inhibition at 300 µg/disc [10]: 10 mm | zone of inhibition at 60 µg/disc (Candida albicans [11]): 7 mm | zone of inhibition at 300 µg/disc (Bacillus subtilis [12]): 9 mm | zone of inhibition at 60 µg/disc (Bacillus subtilis [13]): 9 mm | zone of inhibition at 300 µg/disc (Candida albicans [14]): 7 mm | zone of inhibition at 2.4 µg/disc [15]: 5 mm | MFC [16]: 15.6 µg/mL (≈ 69 µM) | MIC [16]: 12.6 µg/mL (≈ 55.8 µM)

O=C(N[C@H](CO)[C@H](O)c1ccc([N+](=O)[O-])cc1)C(Cl)Cl [CHLORAMPHENICOL]
zone of inhibition at 30 µg/disc (Bacillus subtilis [22]): 12 mm

C(=C\c1ccccc1)/c1ccccc1
Activity (Amorphotheca resinae [5]): inactive | Activity [6]: inactive | Activity (Amorphotheca resinae [17]): inactive | Activity (Escherichia coli [9]): inactive | Activity [10]: inactive | Activity (Candida albicans [11]): inactive | Activity (Bacillus subtilis [12]): inactive | Activity (Bacillus subtilis [13]): inactive | Activity (Candida albicans [14]): inactive

COc1cccc(/C=C/c2ccc(O)cc2)c1 [(E)-5-METHOXY-4'-STILBENOL]
Activity (Bacillus subtilis [1]): inactive | zone of inhibition at 12 µg/disc [2]: 8 mm | zone of inhibition at 12 µg/disc (Bacillus subtilis [3]): 2 mm | Activity (Candida albicans [4]): inactive | zone of inhibition at 60 µg/disc (Amorphotheca resinae [5]): 2 mm | IC50 (P388): 9.9 µg/mL (≈ 43.8 µM) | zone of inhibition at 60 µg/disc [6]: 6 mm | Activity (Candida albicans [7]): inactive | MFC (Candida albicans [8]): 125 µg/mL (≈ 552 µM) | MIC (Candida albicans [8]): 31.2 µg/mL (≈ 138 µM) | Activity (Escherichia coli [9]): inactive | zone of inhibition at 300 µg/disc [10]: 10 mm | zone of inhibition at 60 µg/disc (Candida albicans [11]): 2 mm | zone of inhibition at 300 µg/disc (Bacillus subtilis [12]): 6 mm | zone of inhibition at 60 µg/disc (Bacillus subtilis [13]): 4 mm | zone of inhibition at 300 µg/disc (Candida albicans [14]): 7 mm | zone of inhibition at 2.4 µg/disc [15]: 2 mm | MFC [16]: 31.2 µg/mL (≈ 138 µM) | MIC [16]: 31.2 µg/mL (≈ 138 µM)
